Test results published in ChEMBL document CHEMBL1134594 (J Med Chem, 2001).
Where a SMILES comes first, the peptide text is derived from it. Bridges are numbered along the chain shown (N, C = ends).

How the values were obtained:
[1] = target: Adenylate cyclase; experiment: Adenylate cyclase activity measured as PA2; assay type: protein assay
[2] = target: T1, Adenylate cyclase (Rattus norvegicus) (UniProt D4A3N4+P26770+Q04400+P26769+Q03343+P40146+Q8CFM9+P21932); experiment: Adenylate cyclase activity measured as percentage stimulation; assay type: protein assay; set-up: concentration or dose not given beside the values
[3] = target: Glucagon receptor (Rattus norvegicus, UniProt P30082); experiment: Glucagon receptor binding measured as 50% inhibitory concentration
How it was run: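 Membranes (50 µg protein) were taken from the livers of male Sprague Dawley rats (200-250 g), purified on a sucrose gradient. […] Nonspecific binding was defined with excess unlabeled peptide and subtracted. Run in triplicate, repeated twice.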

[4] = target: Adenylate cyclase; experiment: Adenylate cyclase activity measured as 50% inhibitory concentration; assay type: protein assay
[5] = target: T1, Adenylate cyclase (Rattus norvegicus); experiment: Adenylate cyclase activity measured as percentage stimulation at (20uM); assay type: protein assay
How it was run: (§1)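 Rat liver plasma membranes (35 µg protein) incubated in 0.1 mL of 25 mM Tris (pH 7.5) with 0.4% BSA, 1 mM [α-32P]ATP, 5 mM MgCl2, GTP, 1 mM EDTA, 1 mM cAMP with [3H]cAMP tracer, and a phosphocreatine/creatine phosphokinase ATP-regenerating system. Labeled cAMP was isolated on Dowex cation-exchange and alumina columns.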

[6] = target: T1, Adenylate cyclase (Rattus norvegicus); experiment: Adenylate cyclase activity measured as percentage stimulation at 20 uM; assay type: protein assay; how it was run: as §1
[7] = target: T1, Adenylate cyclase (Rattus norvegicus); experiment: Adenylate cyclase activity measured as percentage stimulation at (1 uM); assay type: protein assay; how it was run: as §1

Glucagon receptor, sequence (P30082 whole entry): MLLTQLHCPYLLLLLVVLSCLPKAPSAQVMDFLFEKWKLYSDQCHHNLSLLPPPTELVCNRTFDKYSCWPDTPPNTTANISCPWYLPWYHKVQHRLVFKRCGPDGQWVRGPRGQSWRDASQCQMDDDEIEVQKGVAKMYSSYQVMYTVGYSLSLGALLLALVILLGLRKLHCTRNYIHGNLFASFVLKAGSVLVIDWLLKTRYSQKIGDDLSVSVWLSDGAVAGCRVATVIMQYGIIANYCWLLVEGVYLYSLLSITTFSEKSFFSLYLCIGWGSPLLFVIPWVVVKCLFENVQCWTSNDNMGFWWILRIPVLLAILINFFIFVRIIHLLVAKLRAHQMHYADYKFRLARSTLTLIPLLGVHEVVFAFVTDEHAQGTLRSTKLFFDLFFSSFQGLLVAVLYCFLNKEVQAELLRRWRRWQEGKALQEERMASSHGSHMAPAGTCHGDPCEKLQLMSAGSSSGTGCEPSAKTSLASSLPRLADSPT

SMILES	pA2 [1]	Activity [2] [%]	IC50 [3] [µM]	EC50 [4] [µM]	Activity [5] [%]	Activity [6] [%]	Activity [7] [%]
CSCC[C@H](NC(=O)[C@H](CC(C)C)NC(=O)[C@H](Cc1c[nH]c2ccccc12)NC(=O)[C@H](CCC(N)=O)NC(=O)[C@@H](NC(=O)[C@H](Cc1ccccc1)NC(=O)[C@H](CC(=O)O)NC(=O)[C@H](CCC(N)=O)NC(=O)[C@H](C)NC(=O)[C@H](CCCN=C(N)N)NC(=O)[C@H](CCCN=C(N)N)NC(=O)[C@H](CO)NC(=O)[C@H](CC(=O)O)NC(=O)[C@H](CC(C)C)NC(=O)[C@H](Cc1ccc(O)cc1)NC(=O)[C@H](CCCCN)NC(=O)[C@H](CO)NC(=O)[C@H](Cc1ccc(O)cc1)NC(=O)[C@@H]1CCC(=O)NCCCC[C@H](NC(=O)CNC(=O)[C@H](CCC(N)=O)NC(=O)[C@H](CO)NC(=O)[C@@H](N)Cc2c[nH]cn2)C(=O)N[C@@H](Cc2ccccc2)C(=O)N[C@@H]([C@@H](C)O)C(=O)N[C@@H](CO)C(=O)N1)C(C)C)C(=O)N[C@@H](CC(N)=O)C(=O)N[C@H](C(=O)O)[C@@H](C)O (H-HSQGKFTSEYSKYLDSRRAQDFVQWLMNT-OH; lactam 5-9)	8.26	12	0.0002	0.39	–	–	–
CSCC[C@H](NC(=O)[C@H](CC(C)C)NC(=O)[C@H](Cc1c[nH]c2ccccc12)NC(=O)[C@H](CCC(N)=O)NC(=O)[C@@H](NC(=O)[C@H](Cc1ccccc1)NC(=O)[C@H](CC(=O)O)NC(=O)[C@H](CCC(N)=O)NC(=O)[C@H](C)NC(=O)[C@H](CCCN=C(N)N)NC(=O)[C@H](CCCN=C(N)N)NC(=O)[C@H](CO)NC(=O)[C@H](CC(=O)O)NC(=O)[C@H](CC(C)C)NC(=O)[C@H](Cc1ccc(O)cc1)NC(=O)[C@@H]1CSSC[C@H](NC(=O)[C@H](Cc2ccccc2)NC(=O)[C@@H](NC(=O)CNC(=O)[C@H](CCC(N)=O)NC(=O)[C@H](CO)NC(=O)[C@@H](N)Cc2c[nH]cn2)[C@@H](C)O)C(=O)N[C@@H](CO)C(=O)N[C@@H](CC(=O)O)C(=O)N[C@@H](Cc2ccc(O)cc2)C(=O)N[C@@H](CO)C(=O)N1)C(C)C)C(=O)N[C@@H](CC(N)=O)C(=O)N[C@H](C(=O)O)[C@@H](C)O (H-HSQGTFCSDYSCYLDSRRAQDFVQWLMNT-OH; disulfide 7-12)	–	–	0.558	5.9	53	–	–
CSCC[C@H](NC(=O)[C@H](CC(C)C)NC(=O)[C@H](Cc1c[nH]c2ccccc12)NC(=O)[C@H](CCC(N)=O)NC(=O)[C@@H](NC(=O)[C@H](Cc1ccccc1)NC(=O)[C@H](CC(=O)O)NC(=O)[C@H](CCC(N)=O)NC(=O)[C@H](C)NC(=O)[C@H](CCCN=C(N)N)NC(=O)[C@H](CCCN=C(N)N)NC(=O)[C@H](CO)NC(=O)[C@H](CC(=O)O)NC(=O)[C@H](CC(C)C)NC(=O)[C@H](Cc1ccc(O)cc1)NC(=O)[C@H](CCCCN)NC(=O)[C@H](CO)NC(=O)[C@H](Cc1ccc(O)cc1)NC(=O)[C@H](CS)NC(=O)[C@H](CO)NC(=O)[C@@H](NC(=O)[C@H](Cc1ccccc1)NC(=O)[C@@H](NC(=O)[C@H](CS)NC(=O)[C@H](CCC(N)=O)NC(=O)[C@H](CO)NC(=O)[C@@H](N)Cc1c[nH]cn1)[C@@H](C)O)[C@@H](C)O)C(C)C)C(=O)N[C@@H](CC(N)=O)C(=O)N[C@H](C(=O)O)[C@@H](C)O (H-HSQCTFTSCYSKYLDSRRAQDFVQWLMNT-OH)	–	18	0.0036	0.295	–	–	–
CSCC[C@H](NC(=O)[C@H](CC(C)C)NC(=O)[C@H](Cc1c[nH]c2ccccc12)NC(=O)[C@H](CCC(N)=O)NC(=O)[C@@H](NC(=O)[C@H](Cc1ccccc1)NC(=O)[C@H](CC(=O)O)NC(=O)[C@H](CCC(N)=O)NC(=O)[C@@H]1CSSC[C@H](NC(=O)[C@H](Cc2ccc(O)cc2)NC(=O)[C@H](CCCCN)NC(=O)[C@H](CO)NC(=O)[C@H](Cc2ccc(O)cc2)NC(=O)[C@H](CC(=O)O)NC(=O)[C@H](CO)NC(=O)[C@@H](NC(=O)[C@H](Cc2ccccc2)NC(=O)[C@@H](NC(=O)CNC(=O)[C@H](CCC(N)=O)NC(=O)[C@H](CO)NC(=O)[C@@H](N)Cc2c[nH]cn2)[C@@H](C)O)[C@@H](C)O)C(=O)N[C@@H](CC(=O)O)C(=O)N[C@@H](CO)C(=O)N[C@@H](CCCN=C(N)N)C(=O)N[C@@H](CCCN=C(N)N)C(=O)N1)C(C)C)C(=O)N[C@@H](CC(N)=O)C(=O)N[C@H](C(=O)O)[C@@H](C)O (H-HSQGTFTSDYSKYCDSRRCQDFVQWLMNT-OH; disulfide 14-19)	–	–	0.562	7.5	–	30	–
CSCC[C@H](NC(=O)[C@H](CC(C)C)NC(=O)[C@H](Cc1c[nH]c2ccccc12)NC(=O)[C@H](CCC(N)=O)NC(=O)[C@@H](NC(=O)[C@H](Cc1ccccc1)NC(=O)[C@H](CC(=O)O)NC(=O)[C@H](CCC(N)=O)NC(=O)[C@H](CS)NC(=O)[C@H](CCCN=C(N)N)NC(=O)[C@H](CCCN=C(N)N)NC(=O)[C@H](CO)NC(=O)[C@H](CC(=O)O)NC(=O)[C@H](CS)NC(=O)[C@H](Cc1ccc(O)cc1)NC(=O)[C@H](CCCCN)NC(=O)[C@H](CO)NC(=O)[C@H](Cc1ccc(O)cc1)NC(=O)[C@H](CC(=O)O)NC(=O)[C@H](CO)NC(=O)[C@@H](NC(=O)[C@H](Cc1ccccc1)NC(=O)[C@@H](NC(=O)CNC(=O)[C@H](CCC(N)=O)NC(=O)[C@H](CO)NC(=O)[C@@H](N)Cc1c[nH]cn1)[C@@H](C)O)[C@@H](C)O)C(C)C)C(=O)N[C@@H](CC(N)=O)C(=O)N[C@H](C(=O)O)[C@@H](C)O (H-HSQGTFTSDYSKYCDSRRCQDFVQWLMNT-OH)	–	–	0.0137	0.236	–	–	100
CSCC[C@H](NC(=O)[C@H](CC(C)C)NC(=O)[C@H](Cc1c[nH]c2ccccc12)NC(=O)[C@H](CCC(N)=O)NC(=O)[C@@H](NC(=O)[C@H](Cc1ccccc1)NC(=O)[C@H](CC(=O)O)NC(=O)[C@H](CCC(N)=O)NC(=O)[C@H](C)NC(=O)[C@H](CCCN=C(N)N)NC(=O)[C@H](CCCN=C(N)N)NC(=O)[C@H](CO)NC(=O)[C@H](CC(=O)O)NC(=O)[C@H](CC(C)C)NC(=O)[C@H](Cc1ccc(O)cc1)NC(=O)[C@H](CCCCN)NC(=O)[C@H](CO)NC(=O)[C@H](Cc1ccc(O)cc1)NC(=O)[C@H](CC(=O)O)NC(=O)[C@H](CO)NC(=O)[C@@H]1CCC(=O)NCCCC[C@H](NC(=O)[C@H](CO)NC(=O)[C@@H](N)Cc2c[nH]cn2)C(=O)NCC(=O)N[C@@H]([C@@H](C)O)C(=O)N[C@@H](Cc2ccccc2)C(=O)N1)C(C)C)C(=O)N[C@@H](CC(N)=O)C(=O)N[C@H](C(=O)O)[C@@H](C)O (H-HSKGTFESDYSKYLDSRRAQDFVQWLMNT-OH; lactam 3-7)	8.28	–	0.006	–	–	–	–
CSCC[C@H](NC(=O)[C@H](CC(C)C)NC(=O)[C@H](Cc1c[nH]c2ccccc12)NC(=O)[C@H](CCC(N)=O)NC(=O)[C@@H](NC(=O)[C@H](Cc1ccccc1)NC(=O)[C@H](CC(=O)O)NC(=O)[C@H](CCC(N)=O)NC(=O)[C@H](C)NC(=O)[C@H](CCCN=C(N)N)NC(=O)[C@H](CCCN=C(N)N)NC(=O)[C@H](CO)NC(=O)[C@H](CC(=O)O)NC(=O)[C@H](CC(C)C)NC(=O)[C@H](Cc1ccc(O)cc1)NC(=O)[C@H](CS)NC(=O)[C@H](CO)NC(=O)[C@H](Cc1ccc(O)cc1)NC(=O)[C@H](CC(=O)O)NC(=O)[C@H](CO)NC(=O)[C@H](CS)NC(=O)[C@H](Cc1ccccc1)NC(=O)[C@@H](NC(=O)CNC(=O)[C@H](CCC(N)=O)NC(=O)[C@H](CO)NC(=O)[C@@H](N)Cc1c[nH]cn1)[C@@H](C)O)C(C)C)C(=O)N[C@@H](CC(N)=O)C(=O)N[C@H](C(=O)O)[C@@H](C)O (H-HSQGTFCSDYSCYLDSRRAQDFVQWLMNT-OH)	–	–	–	0.059	100	–	–
